Screening data (PubChem BioAssay)
Beta apoptosis: beta cell apoptosis inhibition | INS-1E cytokine-induced death, ATP luminescence, 48 h; percent of positive-control rescue, neutral wells zero | protection from apoptosis, % (test concentration not listed) | actives 0.8% (n = 300,000) | AID 435005;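 active = Every replicate reaches about 75%, or at least half do and their mean reaches it too, limit read from the data; inconclusive = At least half of replicates reach the limit but their mean does not; inactive = Under half of replicates reach the limit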;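 also: 0% = cytokine-treated negative control wells and 100% = positive control rescue; higher means more ATP so stronger rescue from cytokine killing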
T cruzi repl: blocks replication of Trypanosoma cruzi; T. cruzi beta-gal in NIH3T3, luminescence, 90 h; inhibition, % (no concentration beside the values); actives 1.4% (n = 300,000); AID 1885;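 active = mean inhibition across valid replicates above about 55%, limit read from the data; inconclusive = mean below that limit but half or more replicates reach it; inactive = mean below it, under half of replicates reach it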;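 also: signal also drops with host cell toxicity which is not excluded here; 0% = plate median of DMSO wells and 100% = zero luminescence signal; higher percent means less beta-gal luminescence so fewer parasites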
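System – NIH/3T3 host cells with β-galactosidase reporter T. cruzi · Doses – single 50 nL compound addition per well in DMSO · Reagent – 5000 T. cruzi trypomastigotes/well · Medium – Low-serum DMEM with 2% FBS · Timing – ≥90 h infection period, 3 h prior cell attachment · Evaluation – parasite load inhibition, % · Technique – GalScreen luminescence, 60 min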
CSC inhib: blocks cancer stem cells. cancer stem cell-like cells viability, luminescence. inhibition, % at 7.5 µM. actives 1.1% (n = 300,000). AID 2717; in the data active = inhibition above about 75%; inconclusive = no clear call, values can overlap the other calls; tested in HMLE shEcad cells
Mdm2-MdmX inh: human Mdm2/MdmX binding inhibition; inhibition, % at 8 µM; O15151+Q00987; actives 3% (n = 330,000); AID 485346; SaOS-2 split-luciferase Mdm2/MdmX complementation, luminescence;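 active = inhibition of at least 50% at 8 µM in the primary screen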
Calb FLC: C. albicans growth modulation with fluconazole | actives 0.57% (n = 300,000) | AID 1979 | growth inhibition, % (no concentration beside the values) | C. albicans CaCi-2 (fluconazole-resistant clinical isolate) + fluconazole, Alamar Blue growth, 48 h;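 active = growth inhibition above about 58% in most replicates, limit read from the data, passing the limit was not always enough; inconclusive = exactly half the replicates above a set limit; inactive = most replicates below a set limit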;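 also: all wells also contain fluconazole at 8 µg/ml as a sub-toxic cotreatment; 0% = median of DMSO wells and 100% = median of geldanamycin control wells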
SKKanGAS inh: blocks kanamycin growth of S. pyogenes SKKanGAS strain. BacTiter-Glo, 6 h. inhibition, % at 7.5 µM. actives 1.3% (n = 300,000);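 active = mean replicate score, as percent of positive control median, at least 50; inconclusive = mean below 50 but one replicate at or above 50; inactive = mean and every replicate below 50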;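 also: strain carries kanamycin resistance gene driven by streptokinase promoter and grows in 40 µg/ml kanamycin; loss of luminescence reflects streptokinase promoter inhibition or plain growth inhibition; 0% = median of DMSO wells and 100% = positive control at its reference dose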
Starred values were filed as active, the others as inactive; ? = inconclusive; / = not tested or not shown. Shown are actives, neighbours in structure and some others; about 5.7% of the full set was active somewhere.

SMILES	Beta apoptosis	T cruzi repl	CSC inhib	Mdm2-MdmX inh	Calb FLC	SKKanGAS inh
CC(C)Oc1cccc(C(=O)C2CCCN(Cc3cnc(N4CCCC4)s3)C2)c1 (configuration not stated)	-0.4	82.1*	-11.5	16.0	-41.0	-4.8
Oc1ccc(-c2c(-c3ccsc3)sc3ccccc23)cc1	-5.3	15.6	4.5	-0.7	-27.8	108.0*
CC(=O)c1ccc(OCC(=O)N2CCCC2c2ccc3c(c2)OCCCO3)cc1 (configuration not stated)	-17.3	/	-2.5	12.8	/	/
COCc1ccc(CN2CCCC(CCC(=O)NCc3cccc(OC)c3)C2)o1 (configuration not stated)	-2.4	59.1*	-13.6	19.5	-10.3	0.6
O=C(CNC(=O)c1ccccc1F)NCc1ccccn1	0.2	/	-11.4	-0.7	/	/
CC(=O)c1cc(C#N)c(N2CCCC2)nc1C	-1.4	10.8	/	12.9	92.8*	3.9
O=C(Nc1nnc(S(=O)(=O)N2CCN(c3ccc(F)cc3)CC2)s1)c1ccccc1	21.4	-21.2	25.8	-7.6	-16.7	44.5
Cc1cc(C)c[n+](C(C)C(=O)c2ccc(-c3ccccc3)cc2)c1 (configuration not stated)	93.0*	19.1	27.6	15.2	-15.7	-8.1
O=C(Nc1ccncc1)Nc1cccc(Cl)c1Cl	11.2	65.8*	-1.6	24.4	?	16.4
COc1ccc(Oc2cn[nH]c2-c2ccc(OCC(=O)NN)cc2O)cc1	/	-2.0	/	15.0	-1.6	87.5*
CCC(C(=O)OCC(=O)Nc1cc(Cl)cc(Cl)c1)c1ccccc1 (configuration not stated)	8.0	49.1	8.9	-21.6	0.3	52.7*
COC(=O)c1c(C)[nH]c(C(=O)C(C)OC(=O)C2CC2)c1C (configuration not stated)	10.3	/	/	1.2	/	/
COc1cccc(CNC(=O)COC(=O)C2CCN(c3ccc(C(F)(F)F)cn3)CC2)c1	-0.4	/	/	0.7	/	/
Cc1cc(/C=C2\SC(=O)NC2=O)c(C)n1-c1ccc(N2CCOCC2)cc1	8.6	4.3	-16.0	27.4	-2.3	99.7*
Cc1ccc(-n2nnnc2SCC(=O)NC2CCS(=O)(=O)C2)c(C)c1 (configuration not stated)	/	/	/	1.4	/	/
O=C(NC1CCN(C(=O)Nc2ccccc2Cl)CC1)c1ccccc1	6.1	-6.8	-24.4	-20.3	-1.9	1.1
CCCCSc1ccc2nc(-c3ccc(C#N)cc3)cn2c1	7.4	12.2	23.3	-30.4	-5.0	53.6*
CN1CCN(C(=S)c2cn(Cc3ccc(F)cc3)c3ccccc23)CC1	2.2	-0.8	8.0	23.4	121.2*	-4.4
COc1cc2sc(-c3ccccc3OC)c(-c3ccc(O)cc3)c2cc1OC	-10.1	/	80.2*	27.1	/	/
CCc1nn(CC(=O)NCCC(C)C)c(=O)c2cc3c(OC)cccc3n12	7.1	-9.0	11.2	-7.4	0.2	2.8
O=Cc1s/c(=N\S(=O)(=O)c2ccccc2)n(CCCCl)c1Cl	/	81.4*	/	/	-18.0	-1.7
CC1C(=O)C(C)C(c2ccc([N+](=O)[O-])cc2)NC1c1ccc([N+](=O)[O-])cc1 (configuration not stated)	2.2	67.1*	56.1	32.0	0.0	4.6
OC(COc1ccc2cc(Br)ccc2c1)Cn1ccnc1 (configuration not stated)	9.2	57.8*	10.3	18.6	27.1	-12.7
COCCC1CCCCN1C(=O)c1cc(COc2ccc(-n3cncn3)cc2)on1 (configuration not stated)	86.5*	-14.3	-13.1	24.3	3.5	-3.2
O=C(Cn1nnc(-c2cc(C(F)(F)F)cc(C(F)(F)F)c2)n1)NNC(=S)Nc1ccc(Cl)cc1	3.4	12.5	-7.1	-0.1	-2.7	77.9*
SMILES	Beta apoptosis	T cruzi repl	CSC inhib	Mdm2-MdmX inh	Calb FLC	SKKanGAS inh
CC1Oc2cc3oc4c(O)c5c(cc4c(=O)c3c(O)c2C1(C)C)C=CC(C)(C)O5 (configuration not stated)	2.0	9.5	-6.8	17.5	-3.6	70.0*
COCCNc1nc2c(-c3cccc(C(F)(F)F)c3)nnn2c2ccccc12	1.2	-7.7	-1.3	39.6	-4.7	1.0
CSc1ccccc1NC(=O)C1CCN(S(C)(=O)=O)CC1	-1.7	-10.5	-14.7	6.0	1.9	-9.2
CCC(=O)N1CCc2cc(S(=O)(=O)CCC(=O)N(C)c3ccc(OC)cc3OC)ccc21	-8.5	10.7	0.8	1.2	1.7	0.2
O=C(NNC(=O)c1ccccc1Cl)c1ccc(-n2cncn2)c([N+](=O)[O-])c1	-8.0	/	-16.1	-20.3	/	/
COC(=O)c1cc(NC(=O)c2cc(-c3ccc(Cl)cc3)oc2C(F)(F)F)ccc1N1CCOCC1	0.2	62.8*	39.7	42.9	1.9	59.1*
COc1ccc(CNC(=O)CN(Cc2ccc(OC)cc2)C(=O)CCC(=O)Nc2ccccn2)cc1	-2.8	10.4	/	2.0	-4.5	-0.9
OC1c2cc(Br)ccc2N=C2CCCN21 (configuration not stated)	15.0	54.7*	-4.0	13.8	18.8	-2.3
Cc1sc(NC(=O)c2ccco2)c(C(c2cccnc2)N2CCN(c3ccc(F)cc3)CC2)c1C (configuration not stated)	29.5	56.9*	23.6	45.1	24.6	16.4
Cc1c(Cl)cnc(NC(=O)CSc2nncs2)c1Cl	-0.6	-6.5	-6.4	5.8	112.2*	-3.7
Cc1csc(CNC(=O)C2CCC(=O)N(CCCc3ccccc3)C2)n1 (configuration not stated)	/	2.8	/	2.5	-6.2	-1.8
COC(=O)/C=C/c1cccc([C@H]2[C@@H]3C=CC[C@@H](C)[C@@H]3C(=O)N2Cc2ccccc2)c1	/	/	/	15.8	/	/
CC(C)(C)OC(=O)NCc1ccc(CNC(=O)c2[nH]cnc2C(=O)N[C@@H](Cc2ccccc2)C(=O)OCc2ccccc2)cc1	-3.5	10.4	1.4	2.8	6.3	11.8
O=C(O)c1cc(/C=N\O)ccc1OCc1ccccc1	2.7	-0.2	7.2	-27.9	0.5	-0.9
CCC(CC)c1nnc(NC(=O)c2cc([N+](=O)[O-])ccc2N2CCOCC2)s1	3.0	/	5.8	5.6	/	/
Cc1c(C(=O)Nc2ccc(Cl)cc2)c2ccccn2c1CCc1ccncc1	12.0	63.1*	20.6	-14.2	?	-6.9
CN(Cc1ccccc1F)C(=O)c1sccc1-c1ccccc1	-1.5	6.4	9.6	-6.0	-19.4	11.7
O=C(Nc1ccc(Cl)c(Cl)c1)Nc1ccccc1O	5.9	-12.2	93.3*	-220.7	25.2	13.6
